Activity calls are given as the source filed them. No cut-off for these calls is given here.
Each compound was assayed against T1, Human immunodeficiency virus type 1 integrase (Human immunodeficiency virus 1, UniProt Q7ZJM1) (assay: Inhibition of GST-tagged HIV1 integrase and C-terminal His6-tagged HIV1 integrase dimerization after 3 hrs by AlphaScreen-based dimerization assay).
How it was run: (§1)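 AlphaScreen proximity assay. GST-tagged HIV-1 IN is mixed with His6-tagged IN and incubated so monomers exchange between pre-existing dimers, giving a steady-state mix of homo- and GST/His6 heterodimers. Photon counts are normalized to DMSO and blank controls and expressed as normalized signal (%). Dose–response curves give the IC50, and single-concentration tests give percent inhibition.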

T1 sequence (Q7ZJM1 whole entry): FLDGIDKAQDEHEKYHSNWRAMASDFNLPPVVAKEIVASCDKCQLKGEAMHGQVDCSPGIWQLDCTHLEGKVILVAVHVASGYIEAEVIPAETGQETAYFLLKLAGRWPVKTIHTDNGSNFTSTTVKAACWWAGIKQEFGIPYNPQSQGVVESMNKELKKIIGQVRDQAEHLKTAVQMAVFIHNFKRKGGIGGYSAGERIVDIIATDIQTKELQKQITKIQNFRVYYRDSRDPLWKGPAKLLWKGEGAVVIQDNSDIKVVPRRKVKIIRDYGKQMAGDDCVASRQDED

| IC50 [µM] | Structure (SMILES) |
| --- | --- |
| 38.4 | COc1ccc(CCNC(=O)C/C(C)=N/NC(=O)c2cc3ccccc3cc2O)cc1OC |
| 128 | COc1ccc(CNC(=O)C/C(C)=N/NC(=O)c2cc3ccccc3cc2O)cc1 |

What follows are compounds tested against T1, Human immunodeficiency virus type 1 integrase (assay: Inhibition of HIV1 integrase using oligodeoxynucleotide as substrate after 1 hr by ELISA).

| IC50 [µM] | Structure (SMILES) |
| --- | --- |
| 79 | COc1ccc(CCNC(=O)C/C(C)=N/NC(=O)c2cc3ccccc3cc2O)cc1OC |

Each compound was assayed against Human immunodeficiency virus type 1 integrase (Human immunodeficiency virus 1) (UniProt Q7ZJM1) (assay: Inhibition of GST-tagged HIV1 integrase and C-terminal His6-tagged HIV1 integrase dimerization at 100 uM after 3 hrs by AlphaScreen-based dimerization assay).
How it was run: as §1

Human immunodeficiency virus type 1 integrase (Human immunodeficiency virus 1), sequence (Q7ZJM1 as listed by the source): as the sequence (Q7ZJM1 whole entry) above

| inhibition | Structure (SMILES) |
| --- | --- |
| inactive | C/C(CC(=O)Nc1ccc(Cl)c(Cl)c1)=N\NC(=O)c1cc2ccccc2cc1O |
| 50% | COc1cccc2[nH]c(C(=O)NCCCC(=O)Nc3ccc4c(c3)OCCO4)cc12 |
| 13% | Cc1ccc(C(=O)CCC(=O)Nc2nc3c(s2)CCc2c-3cnn2C)cc1C |
| 58% | COc1ccc(OC)c2[nH]c(C(=O)NCCCC(=O)Nc3ccc4c(c3)OCCO4)cc12 |
| 83% | COc1ccc(CCNC(=O)C/C(C)=N/NC(=O)c2cc3ccccc3cc2O)cc1OC |
| 50% | COc1ccc(CNC(=O)C/C(C)=N/NC(=O)c2cc3ccccc3cc2O)cc1 |
| 49% | O=C(N/N=C/c1ccc(-c2ccc(Cl)cc2Cl)o1)c1cc2ccccc2cc1O |
| inactive | O=C(NCCNC(=O)c1cc2ccccc2cc1O)c1cc2ccccc2cc1O |
| inactive | COc1ccc(C(=O)N/N=C(\C)CC(=O)NCc2ccccc2)cc1OC |
| inactive | C[C@H](Oc1ccc2c(c1)CCC2)C(=O)NNC(=O)Nc1cccc([N+](=O)[O-])c1 |
| 49% | O=C(CNc1ccc2ccccc2c1)N/N=C/c1ccc(-c2ccc(Cl)cc2)o1 |
| 23% | CCc1ccc(O)c(NC(=S)NC(=O)COc2cc(C)c(Cl)c(C)c2)c1 |
| inactive | Cc1ccc(C2(O)CCN(CCNC(=O)Cc3cccc(C)c3)CC2)cc1 |
| inactive | O=C(NCCNC(=O)c1cc2ccccc2o1)c1nc2ccccc2c(=O)[nH]1 |
| inactive | Cc1cc(C)cc(OCC(=O)NNC(=O)c2ccc3ccccc3c2O)c1 |
| inactive | O=C(Nc1cccc(-c2cnc3ccccc3n2)c1)c1cc2ccccc2cc1O |
| 32% | COc1cccc(-c2nc(C)c(C(=O)Nc3cc(C)ccc3O)s2)c1 |
| inactive | O=C(NCCNC(=O)c1nc2ccccc2c(=O)[nH]1)c1ccc2ccccc2n1 |
| 54% | C/C(CC(=O)Nc1ccc(OCc2ccccc2)cc1)=N\NC(=O)c1cc2ccccc2cc1O |
| inactive | COc1cccc2[nH]c(C(=O)NCCC(=O)Nc3nc4ccccc4s3)cc12 |
| 14% | CC(CCc1ccccc1)NC(=O)c1ccc(NC(=O)C2COc3ccccc3O2)cc1 (stereo not drawn) |
| 30% | O=C(N/N=C/c1ccc(Sc2ccccn2)o1)c1cc2ccccc2cc1O |
| inactive | CCn1c2ccccc2c2cc(NC(=O)/C=C(\C)NNC(=O)Cc3cccc4ccccc34)ccc21 |
| inactive | COc1ccc(/C=C/C(=O)Nc2ncc(Cc3cccc(C)c3)s2)cc1 |
| 73% | COc1ccc(OC)c2[nH]c(C(=O)NCCC(=O)NCCc3c[nH]c4ccccc34)cc12 |
